Source: PubChem BioAssay
Rpn11 inh: Rpn11 (human) deubiquitinase inhibition | O00487 | 360,000 tested, 0.59% active | calls only at 20 µM | AID 588493 | human 26S proteasome, Ub4-pepOG fluorescence polarization; 20S core pre-blocked with epoxomicin;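 active = inhibition at 20 µM, scaled to each plate's controls, above about 33%, limit read from the data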
Target sequence (O00487 whole entry, looked up): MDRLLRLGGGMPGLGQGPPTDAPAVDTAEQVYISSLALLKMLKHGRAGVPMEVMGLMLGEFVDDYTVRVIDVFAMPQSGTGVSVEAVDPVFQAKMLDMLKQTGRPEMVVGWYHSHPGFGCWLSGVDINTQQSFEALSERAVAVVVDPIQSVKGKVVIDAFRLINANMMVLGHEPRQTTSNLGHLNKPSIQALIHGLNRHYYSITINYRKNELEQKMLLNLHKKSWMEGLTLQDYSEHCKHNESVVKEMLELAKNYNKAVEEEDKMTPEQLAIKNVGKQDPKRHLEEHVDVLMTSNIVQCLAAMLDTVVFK
HNF4A DNA FP: change in binding of human HNF4 alpha to DNA | P41235 | HNF4a-FITC DNA binding, fluorescence polarization, 1 h | activity change, % at 10 µM | 360,000 tested, 0.3% active | AID 1224865; in the data active = activity change above about 30%, passing the limit was not always enough
CSN inh: CSN deneddylation inhibition; Purified CSN, SCF-Nedd8-OG deneddylation, fluorescence polarization; Q92905; 360,000 tested, 0.38% active; AID 651999; inhibition, % at 12.5 µM;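 active = pattern-corrected inhibition above about 35%, with an unprinted fluorescence ratio check between 0.5 and 1.5, limit read from the data, passing the limit was not always enough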;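 note: 0% = enzyme with substrate and 100% = substrate without enzyme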
Target sequence (Q92905 whole entry, looked up, one chain of several): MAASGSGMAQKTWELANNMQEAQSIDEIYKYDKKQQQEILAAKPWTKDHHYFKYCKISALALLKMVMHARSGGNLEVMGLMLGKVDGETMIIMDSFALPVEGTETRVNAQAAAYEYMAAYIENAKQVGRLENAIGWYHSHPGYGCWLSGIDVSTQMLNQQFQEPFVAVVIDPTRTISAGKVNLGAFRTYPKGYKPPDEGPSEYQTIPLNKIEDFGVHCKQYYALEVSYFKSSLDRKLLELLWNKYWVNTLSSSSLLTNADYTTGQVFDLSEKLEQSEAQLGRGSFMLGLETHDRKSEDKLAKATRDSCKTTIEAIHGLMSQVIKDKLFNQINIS
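Schedule: reaction 90 min, room temperature / Assay system: HEK293T-derived human Csn5 enzyme / Input: Csn5 at 0.24 nM final / Measure: inhibition of Csn5 cleavage, % / Control set: substrate-only high control, full reaction low control / Technique: fluorescence polarization of the substrate / Buffer or medium: Tris/NaCl/DTT buffer, pH 7.5 / Reagent: SCFSkp2-Nedd8OG substrate at 10 nM final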
TPT1 inh: blocks Candida albicans tRNA 2'-phosphotransferase; 300,000 tested, 0.81% active; inhibition, % at 5 µM; recombinant caTPT1, FP RNA substrate dephosphorylation;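 active = inhibition above the mean of all tested compounds plus 3 SD, set per screening campaign, cut at about 24% in these data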;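 note: plate controls were DMSO alone for no effect and ferristatin control at 100 nM for full effect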
caTPT1 confirm: TPT1 (C. albicans) inhibition, confirmation; shares compounds with TPT1 inh; recombinant caTPT1, fluorescence polarization, RNase T1 coupled; inhibition, % at 5 µM; 2,400 tested, 74% active; AID 2149;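 active = inhibition above the primary screen limit, the mean inhibition of all tested compounds plus 3 SD, cut at about 25% in these data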
RNase T1 inh: RNase T1 inhibition in TPT1 counter-screen; shares compounds with TPT1 inh; inhibition, % at 5 µM; RNase T1 cleavage, fluorescence polarization, 1536-well; 2,400 tested, 83% active;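 active = inhibition above the solvent-only control well mean plus 3 SD, limit set per screening run, cut at about 23% in these data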;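 note: plate controls were DMSO wells with enzyme for no effect and wells without RNase T1 for full effect; inhibitors block cleavage so intact labeled substrate keeps polarization high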
Starred values were filed as active, the others as inactive; i = inactive; . = not tested or not shown; + = active, no number. A selection: hits, their analogues and other compounds. The true share with any hit is near 1.5%.

SMILES	Rpn11 inh	HNF4A DNA FP	CSN inh	TPT1 inh	others
CC1=NN(c2ccccc2)C(=O)C1C=Nc1ccc(N(C)C)cc1 (centres undefined)	i	3	10	42*	caTPT1 confirm=67*;RNase T1 inh=77*
O=C(O)C1Nc2c(Cl)cc(Cl)cc2C2C=CCC12 (centres undefined)	.	-58	36	33*	caTPT1 confirm=11;RNase T1 inh=16
CCC(C)CN1C(=O)CSCC1(C)C(=O)Nc1c(C)cccc1C (centres undefined)	.	8	3	.
Nc1nn(-c2cccc(F)n2)cc1-c1ccc(Cl)cc1	i	-3	-8	.
CCN(CC)c1ccc(/C=C2\C(=N)N3N=C(CC(=O)N4CCOCC4)SC3=NC2=O)cc1	.	205	122	137*	caTPT1 confirm=174*;RNase T1 inh=164*
Cc1ccc(NC(=O)/C(C#N)=C/c2cn(CC(=O)NCc3ccco3)c3ccccc23)cc1C	.	27	9	29*	caTPT1 confirm=67*;RNase T1 inh=80*
N#Cc1c(N)n(-c2cccc(C(=O)O)c2)c2nc3ccccc3nc12	.	21	33	36*	caTPT1 confirm=40*;RNase T1 inh=49*
Cc1occc1C(=O)N/N=C/c1c(O)ccc2ccccc12	i	0	7	2
CC(OC(=O)c1cnc(Cl)c(Cl)c1)C(=O)NCc1ccccc1 (centres undefined)	i	-3	2	.
Cc1ccc2nc(N3C(=O)C(O)=C(C(=O)c4ccco4)C3c3ccc(O)cc3)sc2c1 (centres undefined)	i	6	12	6
C[C@H](NC(=O)c1ncn2c1c(=O)[nH]c1ccccc12)c1ccccc1	i	0	5	.
O=c1nc(/C=C/c2ccc(-c3ccc(F)cc3)o2)cc(C(F)(F)F)[nH]1	.	.	.	110*	caTPT1 confirm=106*;RNase T1 inh=106*
COCCN=c1scc(-c2ccco2)n1/N=C/c1ccc(O)c(O)c1O	i	-45	37	52*	caTPT1 confirm=60*;RNase T1 inh=70*
c1ccc(-c2cn3nc(-c4ccccc4)c(-c4ccccc4)nc3n2)cc1	i	0	8	34*	caTPT1 confirm=44*;RNase T1 inh=51*
CCOC(=O)/C=c1\s/c(=C\c2c(OC)ccc3ccccc23)c(=O)n1CC(=O)NCC1CCCO1 (centres undefined)	.	14	10	28*	caTPT1 confirm=41*;RNase T1 inh=50*
CC(=O)C1=NN(c2ccccc2)C(c2ccc3c(c2)OCO3)N1c1ccccc1 (centres undefined)	i	11	3	27*	caTPT1 confirm=46*;RNase T1 inh=59*
Cc1cccc(C)c1-n1nnnc1C1(C)CCC(=O)N1c1ccc(N2CCOCC2)cc1 (centres undefined)	.	6	-6	.
COC(=O)c1cc(NC(=O)c2cccc(C(F)(F)F)c2)c(=O)oc1C/C=N/OCc1cccc(Cl)c1Cl	.	28	15	35*	caTPT1 confirm=38*;RNase T1 inh=45*
CCN(CC)C(=O)c1ccc(/C=C/c2c[nH]c3ccccc23)[n+](C)c1	.	126	125	103*	caTPT1 confirm=110*;RNase T1 inh=112*
COc1ccc(S(=O)(=O)Nc2ccc(C)c(S(=O)(=O)N3CCOCC3)c2)cc1[N+](=O)[O-]	i	4	-5	.
O=C(Nc1ccccc1N1CCOCC1)C1=NN(c2c(F)c(F)cc(F)c2F)C(=O)CC1	i	-1	0	.
CN1CCN(S(=O)(=O)c2cc([N+](=O)[O-])ccc2N/N=C/c2ccc(Cl)cc2)CC1	i	2	-1	1
COc1ccc(OC)c(C2=C/C(=C/c3ccccn3)C(=O)O2)c1	.	6	32	80*	caTPT1 confirm=84*;RNase T1 inh=90*
CC(=O)c1c(N2CCN(c3ccccc3)CC2)nc(=S)n(-c2ccccc2)c1C	i	13	15	78*	caTPT1 confirm=26*;RNase T1 inh=35*
O=C(Nc1ccc2nc(-c3cccs3)c(-c3cccs3)nc2c1)N1CCOCC1	+	7	7	6
SMILES	Rpn11 inh	HNF4A DNA FP	CSN inh	TPT1 inh	others
CCOC(=O)c1c(NC(=O)Cc2ccccc2)sc2c1CCN(C)C2	i	-3	2	0
CCOc1cc([N+](=O)[O-])cc2c1C(=O)Nc1ccccc1O2	.	14	43*	30*	caTPT1 confirm=44*;RNase T1 inh=55*
O=C(COC(=O)c1cc(S(=O)(=O)N2CCOCC2)ccc1Cl)Nc1ccccc1Cl	i	-2	4	.
O=C(N/N=C/C=C\c1ccccc1[N+](=O)[O-])c1cccs1	i	-2	-2	-3
COCCNc1nc(-c2cc(C)n(CCc3ccc(OC)cc3)c2C)cs1	i	5	8	48*	caTPT1 confirm=10;RNase T1 inh=16
O=C(N/N=C/c1c(O)n(-c2ccc(Cl)cn2)c(=O)c2ccccc12)c1ccncc1	.	72*	21	130*	caTPT1 confirm=154*;RNase T1 inh=143*
COCCNC(=S)N/N=C/c1ccc(-c2ccc([N+](=O)[O-])cc2)o1	.	20	9	47*	caTPT1 confirm=50*;RNase T1 inh=63*
CCC1=NN2C(=N)/C(=C/c3c(C)nn(-c4ccccc4)c3Cl)C(=O)N=C2S1	i	0	1	2
Cc1ccc(C(=O)NNC(=O)CSc2nnc3c(n2)[nH]c2ccc(F)cc23)cc1	i	-10	43*	-1
O=C(O)c1c[nH]c2ccc(F)cc2c1=O	i	-2	-2	1
N#Cc1cc(C(=O)c2ccccc2O)cn(-c2nccs2)c1=O	.	8	19	44*	caTPT1 confirm=42*;RNase T1 inh=52*
CCCC1=[N+](CC(=O)c2ccc(Br)cc2)CCn2cccc21	.	7	11	118*	caTPT1 confirm=9;RNase T1 inh=18
CC1CC(C(=O)Nc2ccccc2)C(=O)O1 (centres undefined)	i	0	110	-6
COc1ccc(C(=O)/C=C2\NCCc3cc(OC)c(OC)cc32)cc1OC	i	11	3	53*	caTPT1 confirm=18;RNase T1 inh=25*
C=CCOC(=O)C1=C(C)NC(SCC(=O)NC(=O)OCC)=C(C#N)C1c1cccnc1 (centres undefined)	i	-8	1	25*	caTPT1 confirm=23;RNase T1 inh=31*
COc1ccc(O)c(C(=O)c2cc(C#N)c(=O)n(Cc3ccccc3)c2)c1	i	0	-10	4
O=C(NC1CCN(C(=S)NCc2ccco2)CC1)NC12CC3CC(CC(C3)C1)C2	i	43*	6	1
Cc1ccc(S(=O)(=O)NN2C(=O)/C(=C/c3cccn3C)SC2=S)cc1	.	.	.	57*	caTPT1 confirm=60*;RNase T1 inh=74*
CN1CCc2c(sc(N)c2C(=O)c2ccc(Cl)cc2)C1	.	40*	24	32*	caTPT1 confirm=37*;RNase T1 inh=48*
COc1ccc(OC)c(NC(=S)N2CCN(c3ccccn3)CC2)c1	i	-2	-4	3
C[C@H](O)[C@@H]1C(=O)N2CCc3ccc(N4CCN(C)CC4)cc3[C@@H]2C[C@@H]1N(C)C(=O)NC1CCCCC1	i	-4	0	.
Cc1[nH]n(-c2ccccc2)c(=O)c1C=Nc1ccc2[nH]c(=O)[nH]c2c1	i	2	13	3
Nc1nc(N)c2ncc(C(=O)CCc3ccccc3)nc2n1	i	5	-19	41*	caTPT1 confirm=44*;RNase T1 inh=56*
CCN(CC)c1ccc2cc(C(N)=O)c(=N)oc2c1	.	-22	-90	73*	caTPT1 confirm=71*;RNase T1 inh=75*
CC(/C=N/n1c(-c2n[nH]c3c2CCC3)n[nH]c1=S)=C\c1ccco1	i	-1	4	33*	caTPT1 confirm=4;RNase T1 inh=9
Cc1ccc(OCc2nc3ccccc3n2C(C)C(=O)Nc2c(C)cccc2C)cc1 (centres undefined)	.	2	0	.
Cc1ccc(/C=C/c2nc3ccccc3s2)s1	i	8	4	42*	caTPT1 confirm=43*;RNase T1 inh=54*
Cc1ccc(-c2ccc(CN3C(C)C(=O)N(Cc4cn(Cc5ccco5)nn4)CCS3(=O)=O)cc2)cc1 (centres undefined)	i	-2	1	.
